Results published in ChEMBL document CHEMBL1133703, “Inhibitors of topoisomerase II based on the benzodiimidazole and dipyrroloimidazobenzimidazole ring systems: controlling DT-diaphorase reductive inactivation with steric bulk” (2000).

What was measured:
Format in all cases: functional
Conditions in all cases: Homo sapiens
[1] = test system: Ovarian carcinoma cell; test: Lethal concentration was determined against Ovarian cancer cell line
How it was run: (§1)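 NCI 60-cell-line in vitro screen run at the National Cancer Institute on a submitted sample of about 5 mg. The screen yields mean graph data: LC50 (50% lethal concentration), GI50 and TGI. The LC50 values reported are averages over the cell lines of each cancer type.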

[2] = test system: Panel leukemia (Carcinoma cell lines); test: Lethal concentration was determined against Leukemia cell line; how it was run: as §1
[3] = test system: CNS carcinoma cell; test: Lethal concentration was determined against CNS cancer cell line; how it was run: as §1
[4] = test system: NSCLC; test: Lethal concentration was determined against NSC lung cancer cell line; how it was run: as §1
[5] = test system: Melanoma cell; test: Lethal concentration was determined against Melanoma cell line; how it was run: as §1
[6] = test system: Renal cancer cell line; test: Lethal concentration was determined against Renal cancer cell line; how it was run: as §1
[7] = test system: Colon carcinoma cell; test: Lethal concentration was determined against Colon cancer cell line; how it was run: as §1

Row | SMILES | LC50 (50% lethal concentration) [1] [µM] | LC50 (50% lethal concentration) [2] [µM] | LC50 [3] [µM] | LC50 [4] [µM] | LC50 (50% lethal concentration) [5] [µM] | LC50 (50% lethal concentration) [6] [µM] | LC50 [7] [µM]
1 | Cn1c(CCl)nc2c1C(=O)c1c(nc(CCl)n1C)C2=O | 10 | 4.37 | 5.01 | 4.47 | 5.01 | 6.31 | 
2 | Cc1nc2c(n1C)C(=O)c1c(nc(CCl)n1C)C2=O | 25.1 | 12.9 | 15.8 | 12.3 | 5.89 | 15.8 | 6.31
3 | CC(=O)NC1=C(C)C(=O)c2c(nc3n2CCC3OC(C)=O)C1=O (centres undefined) | 15.8 | 100 | 25.1 | 20 | 12.6 | 15.8 | 31.6
4 | O=C1c2nc3n(c2C(=O)c2c1nc1n2CCC1)CCC3 | 50.1 | 100 | 63.1 | 39.8 | 15.8 | 79.4 | 50.1
5 | CC(=O)OC1CCn2c1nc1c2C(=O)c2c(nc3n2CCC3OC(C)=O)C1=O (centres undefined) | 3.98 | 2.51 | 3.16 | 3.98 | 2.57 | 6.31 | 3.8
